The campaign covered roughly 65,000 compounds. About 1,400 (2.2%) were called active. This excerpt belongs to a sample that is enriched for actives. A number with no mark means an inactive call.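 Rule for the calls: active = growth inhibition at or above a cutoff equal to the mean over every tested compound plus 3 SD (cut at about 60% in these data); inactive = the rest.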
Assay: E. coli ΔtolC antibacterial growth inhibition – strain BW25113 ΔtolC::kan, 384-well, primary screen (AID 573);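 note: growth measured after 20 h incubation at 37 °C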
Conditions: E. coli BW25113 tolC mutant growth, OD615; hits give high values; concentration not given here
Outline: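 signal = optical density read at 615 nm | test system = E. coli ΔtolC::kan strain BW25113 | timing = 20 h compound exposure of bacteria at 37 °C | buffer or medium = LB medium plus 50 µg/mL kanamycin | compound dosing = 10 µM final, single dose | evaluation = % inhibition of E. coli growth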

SMILES	growth inhibition
Cn1c(C(=O)N2CCC(C(=O)N3CCC4(CC3)OCCO4)CC2)cc2sccc21	3.04%
C=Cn1ccnc1P(=S)(c1cc(N(CC)CC)ns1)c1nccn1C=C	8.14%
c1cncc(CNC2=NCCC2)c1	-5.19%
CCN1c2nc3c(C)cccn3c(=O)c2CC2(C(=O)N(C)C(=O)N(C)C2=O)C1C (stereo not given)	-0.7%
C/C(CCc1c[nH]c2ccccc12)=N\O	-11.1%
CCCCCCN=C(CC)c1c(O)n(CCCC)c(=O)[nH]c1=O	90.2% (active)
CCOC(=O)c1c(-c2ccccc2)oc2ccc(OC(=O)N(C)C)cc12	96.5% (active)
CCC(=NCc1ccco1)c1c(O)n(Cc2ccccc2)c(=O)[nH]c1=O	7.19%
CCC(=NCCCO)c1c(O)n(-c2ccc(OC)cc2)c(=O)[nH]c1=O	-12.6%
CCCC(C)n1[nH]c(=O)c2c1NC(=O)CSC2c1ccc(OC)c(OC)c1 (stereo not given)	-7.28%

Source: PubChem BioAssay AID573 (SRMLSC, 2007)
